From ChEMBL document CHEMBL1154114, “7-((4-Substituted)piperazin-1-yl) derivatives of ciprofloxacin: synthesis and in vitro biological evaluation as potential antitumor agents” (Bioorg Med Chem, 2009)

What was measured:
MCF7 [1] = experiment: Inhibition of human MCF7 cell proliferation; format: functional, cell-based
G-quadruplex DNA = experiment: Interaction with G-quadruplex DNA assessed by polymerase stop assay
[2] = Inhibition of human RPMI8226/S cell proliferation; format: functional, cell-based
[3] = biological target: DNA topoisomerase 2-alpha (Homo sapiens) (UniProt P11388); experiment: Inhibition of human topoisomerase 2 assessed as conversion of catenated to decatenated form of kDNA
Chain of DNA topoisomerase 2-alpha (Homo sapiens) (P11388 whole entry): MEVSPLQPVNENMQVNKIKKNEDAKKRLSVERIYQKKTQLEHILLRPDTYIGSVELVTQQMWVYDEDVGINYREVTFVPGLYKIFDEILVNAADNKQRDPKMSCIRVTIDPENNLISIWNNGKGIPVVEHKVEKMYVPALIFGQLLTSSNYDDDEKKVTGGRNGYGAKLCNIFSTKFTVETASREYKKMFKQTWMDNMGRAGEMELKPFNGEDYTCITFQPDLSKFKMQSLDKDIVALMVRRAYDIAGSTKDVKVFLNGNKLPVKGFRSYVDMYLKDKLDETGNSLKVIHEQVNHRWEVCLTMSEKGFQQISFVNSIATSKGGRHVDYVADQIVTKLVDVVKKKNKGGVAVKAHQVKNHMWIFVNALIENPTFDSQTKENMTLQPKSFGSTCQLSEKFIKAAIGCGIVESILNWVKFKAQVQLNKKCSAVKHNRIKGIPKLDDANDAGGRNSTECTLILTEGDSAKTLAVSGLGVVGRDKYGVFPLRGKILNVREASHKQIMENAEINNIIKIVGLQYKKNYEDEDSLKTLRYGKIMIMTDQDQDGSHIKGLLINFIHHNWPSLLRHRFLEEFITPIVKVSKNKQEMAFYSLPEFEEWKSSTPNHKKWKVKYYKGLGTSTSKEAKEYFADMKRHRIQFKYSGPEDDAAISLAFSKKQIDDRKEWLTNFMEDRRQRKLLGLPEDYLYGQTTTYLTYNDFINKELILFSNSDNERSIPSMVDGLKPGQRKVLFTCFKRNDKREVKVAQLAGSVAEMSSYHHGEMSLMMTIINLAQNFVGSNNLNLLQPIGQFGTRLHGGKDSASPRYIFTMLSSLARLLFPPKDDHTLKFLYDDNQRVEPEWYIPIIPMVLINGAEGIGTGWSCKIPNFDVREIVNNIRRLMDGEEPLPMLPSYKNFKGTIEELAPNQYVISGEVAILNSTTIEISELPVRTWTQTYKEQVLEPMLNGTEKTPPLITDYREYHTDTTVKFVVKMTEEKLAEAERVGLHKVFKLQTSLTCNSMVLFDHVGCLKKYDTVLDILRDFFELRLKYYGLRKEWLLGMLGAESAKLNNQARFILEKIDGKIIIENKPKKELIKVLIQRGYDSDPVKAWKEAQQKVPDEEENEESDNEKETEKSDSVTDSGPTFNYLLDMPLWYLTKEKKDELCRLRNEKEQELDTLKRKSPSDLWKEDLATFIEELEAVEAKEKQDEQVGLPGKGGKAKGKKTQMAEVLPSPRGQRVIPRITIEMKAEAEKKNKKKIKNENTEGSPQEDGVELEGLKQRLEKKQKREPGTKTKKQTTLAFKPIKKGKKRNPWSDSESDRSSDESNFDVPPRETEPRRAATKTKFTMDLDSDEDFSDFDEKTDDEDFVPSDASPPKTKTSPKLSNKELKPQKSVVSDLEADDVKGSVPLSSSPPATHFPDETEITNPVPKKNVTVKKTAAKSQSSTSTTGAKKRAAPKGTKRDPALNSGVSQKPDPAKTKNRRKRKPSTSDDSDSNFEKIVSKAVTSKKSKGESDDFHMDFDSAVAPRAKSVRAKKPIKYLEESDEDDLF

NCI-H226 = experiment: Inhibition of human NCI-H226 cell proliferation; format: functional, cell-based
[4] = biological target: DNA topoisomerase 2-alpha (Homo sapiens) (UniProt P11388); experiment: Inhibition of human topoisomerase 2-mediated DNA unwinding activity
[5] = Inhibition of human MDA231 cell proliferation; format: functional, cell-based; settings: MDA-MB-231
HT-29 [6] = experiment: Inhibition of human HT-29 cell proliferation; format: functional, cell-based
LoVo [7] = experiment: Ratio of ciprofloxacin IC50 to compound IC50 for human LoVo cells; format: functional
MCF7 [8] = experiment: Ratio of ciprofloxacin IC50 to compound IC50 for human MCF7 cells; format: functional
PC-3 [9] = experiment: Ratio of ciprofloxacin IC50 to compound IC50 for human PC3 cells; format: functional
A549 [10] = experiment: Antitumor activity against human A549 cells after 5 days by MTT assay; format: functional, cell-based; settings: A549, 120 h
Method in brief: (§1)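 Five human cancer lines (prostate PC-3, glioblastoma U373-MG, colorectal LoVo, NSCLC A549, breast MCF-7) plated at 10⁴ to 3×10⁴ cells/mL depending on cell type, allowed 24 h to attach, then cultured 120 h with or without drug at nine concentrations. MTT reduction to formazan read at 570 nm (reference 630 nm).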

[11] = Toxicity in ip dosed B6D2F1 mouse assessed as maximum tolerated dose after 28 days; format: organism-based; settings: in vivo
Method in brief: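 Healthy mice, three per group, each given a single ip dose and observed for up to 28 days. The MTD index is the highest single dose given without causing any deaths in the group.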

[12] = Antitumor activity against human U373MG cells after 5 days by MTT assay; format: functional, cell-based, U-373MG ATCC; settings: U373 MG, 120 h; method in brief: as §1
MCF7 [13] = experiment: Antitumor activity against human MCF7 cells after 5 days by MTT assay; format: functional, cell-based; settings: MCF7, 120 h; method in brief: as §1
LoVo [14] = experiment: Antitumor activity against human LoVo cells after 5 days by MTT assay; format: functional, cell-based; settings: 120 h; method in brief: as §1
[15] = Stability in phosphate buffer of pH 7.4 after 6 days; format: physicochemical; settings: read-out: Stability
Method in brief: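 Compound dissolved at 1 mM in DMSO, diluted with phosphate buffer pH 7.4 to 1 mL, incubated sealed at 37 °C for 6 days. A t0 aliquot was held at 4 °C. HPLC with 280 nm detection and duplicate injections, with expected degradation products as references. Stability is taken as compound peak area over (compound + degradation product) peak area.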

PC-3 [16] = experiment: Antitumor activity against human PC3 cells after 5 days by MTT assay; format: functional, cell-based; settings: PC-3, 120 h; method in brief: as §1
U373 MG = experiment: Ratio of ciprofloxacin IC50 to compound IC50 for human U373MG cells; format: functional, U-373MG ATCC
A549 [17] = experiment: Ratio of ciprofloxacin IC50 to compound IC50 for human A549 cells; format: functional
MCF7 [18] = experiment: Antitumor activity against human MCF7 cells after 3 days by MTT assay; format: functional, cell-based; settings: MCF7, 72 h
HT-29 [19] = experiment: Antitumor activity against human HT-29 cells after 3 days by MTT assay; format: functional, cell-based; settings: HT-29, 72 h
DU-145 = experiment: Inhibition of human DU145 cell proliferation; format: functional, cell-based
HCT-8 = experiment: Antitumor activity against human HCT8 cells after 3 days by MTT assay; format: functional, cell-based; settings: HCT-8, 72 h
A549 [20] = experiment: Antitumor activity against human A549 cells after 3 days by MTT assay; format: functional, cell-based; settings: A549, 72 h
[21] = Inhibition of human […] cell proliferation; format: functional, cell-based
P388 = experiment: Inhibition of mouse P388 cell proliferation; format: functional, cell-based
B16 = experiment: Inhibition of mouse B16 cell proliferation; format: functional, cell-based
SW480 = experiment: Inhibition of human SW480 cell proliferation by MTT assay; format: functional, cell-based
SK-MEL = experiment: Inhibition of human SK-MEL cell proliferation by MTT assay; format: functional, cell-based
V79 = experiment: Inhibition of chinese hamster V79 cell proliferation assessed as bromodeoxyuridine incorporation during DNA synthesis after 48 hrs by ELISA; settings: Cricetulus griseus, V79, 48 h
[22] = biological target: DNA topoisomerase 2-alpha (Homo sapiens) (UniProt P11388); experiment: Inhibition of topoisomerase 2-mediated DNA relaxation activity in human HeLa cells by Oomori method; format: cell-based
MG-63 = experiment: Inhibition of human MG63 cell proliferation assessed as bromodeoxyuridine incorporation during DNA synthesis after 48 hrs by ELISA; format: functional, cell-based; settings: MG-63, 48 h
NCI-H460 [23] = experiment: Inhibition of human NCI-H460 cell proliferation by sulphorodhamine B assay; format: functional, cell-based
KB = experiment: Inhibition of human KB cell proliferation by MTT assay; format: functional, cell-based
HeLa [24] = experiment: Inhibition of human HeLa cell proliferation; format: functional, cell-based
MCF7 [25] = experiment: Inhibition of human MCF7 cell proliferation after 5 days by MTT assay; format: functional, cell-based; settings: MCF7, 120 h; method in brief: as §1
A-431 = experiment: Inhibition of human A431 cell proliferation by MTT assay; format: functional, cell-based
MC3T3-E1 = experiment: Inhibition of mouse MC3T3-E1 cell proliferation after 48 to 72 hrs; format: functional, cell-based
EJ = experiment: Inhibition of human EJ cell proliferation by MTT assay; format: functional, cell-based
NCI-H460 [26] = experiment: Induction of apoptosis in human NCI-H460 cells at 120 uM by sulphorodhamine B assay; format: functional
[27] = Inhibition of mouse NIH/3T3 cell proliferation by MTT assay; format: cell-based; settings: NIH3T3
HeLa [28] = experiment: Inhibition of human HeLa cell proliferation assessed as bromodeoxyuridine incorporation during DNA synthesis after 48 hrs by ELISA; format: functional, cell-based
MCF7 [29] = experiment: Inhibition of human MCF7 cell proliferation by MTT assay; format: functional, cell-based
K562 = experiment: Inhibition of human K562 cell proliferation by sulphorodhamine B assay; format: functional, cell-based

N[C@H]1CCN(c2c(F)cc3c(=O)c(C(=O)O)cn4c3c2Oc2c-4ccc3c2ccc2ccccc23)C1
IC50 (MCF7 [1]): 1 µM
IC50 (G-quadruplex DNA): 0.7 µM
IC50 [2]: 0.7 µM

N[C@@H]1CCN(c2c(F)cc3c(=O)c(C(=O)O)cn4c3c2Oc2c-4ccc3ccccc23)C1
Activity [3]: 0.2 µM
IC50 (NCI-H226): 0.01 µM
Activity [4]: 3 µM
IC50 [5]: 0.005 µM
IC50 (HT-29 [6]): 0.03 µM

O=C(O)c1cn(C2CC2)c2cc(N3CCN(C(=O)CCl)CC3)c(F)cc2c1=O
Ratio IC50 (LoVo [7]): 5
Ratio IC50 (MCF7 [8]): 5
Ratio IC50 (PC-3 [9]): 5
IC50 (A549 [10]): 10 µM
MTD at 672 h [11]: > 80 mg/kg
IC50 [12]: 4 µM
IC50 (MCF7 [13]): 23 µM
IC50 (LoVo [14]): 17 µM
remaining at 144 h [15]: > 99%
IC50 (PC-3 [16]): 8 µM
Ratio IC50 (U373 MG): 5
Ratio IC50 (A549 [17]): 5

NC1CCN(c2c(F)cc3c(=O)c(C(=O)O)cn4c3c2Oc2ccccc2-4)C1 (configuration not stated)
IC50 (MCF7 [18]): 0.8 µM
Activity [3]: 0.5 µM
IC50 (HT-29 [19]): 0.5 µM
IC50 (MCF7 [1]): 0.7 µM
Activity [4]: 50 µM
IC50 (DU-145): 0.2 µM
IC50 (HCT-8): 0.3 µM
IC50 (HT-29 [6]): 0.2 µM
IC50 [2]: 0.3 µM
IC50 (A549 [20]): 1.3 µM
IC50 [21]: 0.7 µM
IC50 (P388): 0.05 µM

N[C@H]1CCN(c2c(F)cc3c(=O)c(C(=O)O)cn4c3c2Oc2c-4ccc3ccccc23)C1
Activity [3]: 0.5 µM
IC50 (NCI-H226): 0.03 µM
IC50 (B16): 0.2 µM
Activity [4]: 10 µM
IC50 [5]: 0.08 µM
IC50 (DU-145): 0.06 µM
IC50 (HT-29 [6]): 0.05 µM

N[C@@H]1CCN(c2c(F)cc3c(=O)c(C(=O)O)cn4c3c2Oc2c-4ccc3c2ccc2ccccc23)C1
IC50 (MCF7 [1]): 0.5 µM
IC50 (G-quadruplex DNA): 0.06 µM
IC50 [2]: 0.3 µM

O=C(O)c1cn(C2CC2)c2cc(N3CCNCC3)c(F)cc2c1=O [CIPROFLOXACIN]
IC50 (SW480): 128 µM
IC50 (SK-MEL): 196 µM
IC50 (V79): > 1000 µM
Activity [22]: 104 µM
IC50 (MG-63): 480 µM
IC50 (A549 [10]): 280 µM
IC50 (NCI-H460 [23]): 60 µM
IC50 (KB): 160 µM
IC50 (HeLa [24]): 270 µM
MTD at 672 h [11]: > 80 mg/kg
IC50 (MCF7 [25]): 76 µM
IC50 (A-431): 135 µM
IC50 (MC3T3-E1): 120 µM
IC50 [12]: 96 µM
IC50 (EJ): 202 µM
IC50 (MCF7 [13]): 476 µM
IC50 (LoVo [14]): 89 µM
Activity (NCI-H460 [26]): 35%
IC50 [27]: > 1000 µM
IC50 (HeLa [28]): 800 µM
IC50 (MCF7 [29]): 199 µM
IC50 (K562): > 150 µM
IC50 (PC-3 [16]): 143 µM

CC(C)(C)OC(=O)N1CCN(c2cc3c(cc2F)c(=O)c(C(=O)O)cn3C2CC2)CC1
Ratio IC50 (LoVo [7]): 2
Ratio IC50 (MCF7 [8]): 2
Ratio IC50 (PC-3 [9]): 2
IC50 (A549 [10]): 18 µM
MTD at 672 h [11]: > 80 mg/kg
IC50 [12]: 35 µM
IC50 (MCF7 [13]): 13 µM
IC50 (LoVo [14]): 40 µM
remaining at 144 h [15]: > 99%
IC50 (PC-3 [16]): 26 µM
Ratio IC50 (U373 MG): 2
Ratio IC50 (A549 [17]): 2
